# Bioassay records (PubChem)
# Most compounds without a hit are left out; they make up all but 3.5% or so of the library.
# MrgX1 allo act: positive allosteric modulators of MrgX1, primary screen, HEK293 cells, Fluo-4 calcium flux; FDSS; stronger effect = higher value; B-score at 10 µM; hit rate 0.63% among 310,000; AID 588675, 2011;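 active = plate-corrected calcium response at least 3 library SD above typical, normal starting fluorescence, not activating the receptor alone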;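 note: compound read alongside a low EC10 to EC30 dose of BAM8-22 agonist; peak minus trough fluorescence over baseline measured at the second addition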
# Target sequence (Q96LB2 whole entry, looked up): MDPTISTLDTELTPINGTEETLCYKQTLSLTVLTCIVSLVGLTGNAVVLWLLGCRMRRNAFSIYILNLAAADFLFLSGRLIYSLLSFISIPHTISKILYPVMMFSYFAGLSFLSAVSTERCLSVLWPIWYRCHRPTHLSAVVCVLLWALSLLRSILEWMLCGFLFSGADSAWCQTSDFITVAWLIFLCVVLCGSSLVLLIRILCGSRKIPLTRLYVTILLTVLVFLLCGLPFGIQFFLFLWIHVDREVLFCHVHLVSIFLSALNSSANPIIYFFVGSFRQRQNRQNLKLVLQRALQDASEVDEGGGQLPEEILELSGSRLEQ
# RGS4 inh: RGS4 inhibitors, primary screen, cell-based, HEK293 M3R inducible RGS4, calcium flux. Regulator of G-protein signaling 4 (Homo sapiens), P49798. Fluo-4 calcium flux; stronger effect = higher value; triggered by carbachol at its EC20. B-score at 10 µM. hit rate 0.45% among 310,000. AID 463165, 2010;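 active = B-score, a plate-corrected calcium signal, over three deviations above library mean, with baseline fluorescence within five deviations of library mean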;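 note: RGS4 expression induced by doxycycline in cells with stable M3 receptor; B-score is computed from the integrated fluorescence ratio over baseline after carbachol; higher B-score means a larger calcium signal and so more RGS4 inhibition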
# Target sequence (P49798 whole entry, looked up): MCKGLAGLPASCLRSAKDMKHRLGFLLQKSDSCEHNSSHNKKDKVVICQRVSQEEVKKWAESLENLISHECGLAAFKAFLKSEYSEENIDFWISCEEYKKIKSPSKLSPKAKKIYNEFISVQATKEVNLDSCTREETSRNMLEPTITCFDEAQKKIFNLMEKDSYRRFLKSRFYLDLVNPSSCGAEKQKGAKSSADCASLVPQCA
# RGS4 act: RGS4 potentiators or activators, primary screen, cell-based, HEK293 M3R inducible RGS4, calcium flux | carbachol calcium flux Fluo4; stronger effect = lower value | B-score at 10 µM | hit rate 0.92% among 310,000 | AID 463111, 2010;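 active = B-score of the integrated calcium signal more than 4 SD below the library mean, with starting fluorescence not abnormally high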;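 note: negative B-score means reduced calcium response which marks RGS4 activation or potentiation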
#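 System: HEK293 FlpIn-TREx cells, stable M3R, doxycycline-inducible RGS4. Timing: overnight RGS4 induction, 30 min dye load 37 °C, 20 min compound RT. Also added: carbachol, ECmax concentration. Measured by: Fluo4 fluorescence kinetic imaging of calcium. Evaluation: integrated calcium ratio converted to B score.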
# MrgX1 antagonist: antagonists of human MrgX1 receptor, primary screen, HEK293 cells, Fluo-4 calcium flux; BAM8-22 antagonism; stronger effect = lower value; B-score at 10 µM; hit rate 1.3% among 310,000;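 active = calcium-response B-score plate-corrected more than 3 library SD below zero, starting fluorescence within 5 deviations, no agonist response on first addition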;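 note: peak minus trough fluorescence over baseline after final BAM8-22 challenge near maximal dose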
# MrgX1 agonist: agonists of human MrgX1 receptor, primary screen, HEK293 cells, Fluo-4 calcium flux | Fluo-4 calcium fluorescence, agonist mode; stronger effect = higher value | Mas-related G-protein coupled receptor member X1 (Homo sapiens), Q96LB2 | hit rate 0.44% among 310,000 | B-score at 10 µM | AID 588627, 2011;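 active = calcium response B-score plate-corrected fluorescence ratio at least 3 library SD, with starting fluorescence B-score inside 5 SD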
#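 System: HEK293 cells stably expressing human MrgX1 receptor; Dosing: test compound in the initial addition of three; Schedule: overnight plating, then 30 min 37 °C plus 30 min room-temperature dye loading; Detection: kinetic calcium dye fluorescence, Fluo-4 NW; Controls: per-plate positive and negative controls for Z′ factor.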
# RGS4 activ val: reduced carbachol calcium response, RGS4-induced M3R cells, confirmation, RGS4 activator project, cell-based, HEK293 M3R/RGS4 inducible, calcium flux, duplicate | shares compounds with RGS4 act | carbachol calcium flux Fluo4 | inhibition, % at 10 µM | hit rate 89% among 1,100;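 active = inhibition above 3 SD of the buffer control wells, cut at about 41% in these data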;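 note: signal is the integrated peak-minus-minimum Fluo4 fluorescence over baseline ratio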
# RGS4 act ctr: RGS4 activator counter-screen hit in non-induced cells; shares compounds with RGS4 act; HEK293 M3R non-induced RGS4, Fluo4 calcium flux; after carbachol challenge at its EC90; inhibition, % at 10 µM; hit rate 82% among 1,100;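 active = inhibition exceeding 3 SD of buffer-only control wells, cut at about 26% in these data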;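 note: percent drop in integrated peak-minus-baseline over baseline Fluo4 ratio after carbachol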
# * marks the source's active call; other numbers are inactive results; i = inactive; / = no result shown.
SMILES,MrgX1 allo act,RGS4 inh,RGS4 act,MrgX1 antagonist,MrgX1 agonist,RGS4 activ val,RGS4 act ctr
CN1CCN(CC(O)(c2ccc(Cl)cc2)c2ccc(Cl)cc2)CC1,i,i,-10*,i,i,92*,65*
c1ccc2c(c1)[nH]c1c(N3CCN(C4CCCCC4)CC3)ncnc12,i,i,-7.8*,i,i,64*,84*
O=C(NCCCl)Nc1cccnc1Cl,i,i,i,i,i,/,/
Cc1ccc(Cc2c(C)nc3nc(SCC(=O)NCCCN4CCCC4)nn3c2C)cc1,i,i,-9.6*,i,i,41*,0
Cc1ccc(CNc2ccc3c(c2)OCO3)cc1,i,i,i,i,29*,/,/
CCOC(=O)c1ccc(NC(=O)N2CCc3ccccc3C2)cc1,i,i,-8.9*,i,i,84*,44*
N#Cc1ccccc1S(=O)(=O)N1CCN(C(=O)C2CCCC2)CC1,i,i,i,i,i,/,/
OCCCCNCc1ccc(OCc2ccccc2)cc1,i,i,-7.8*,i,i,60*,84*
CN(C)CC/C=C1/c2ccccc2Sc2ccc(Cl)cc21,i,i,-9.5*,i,i,94*,96*
Cc1c(C(=O)N(C)C2CCCCC2)sc2ncnc(N3CCN(c4ccccc4)CC3)c12,i,i,-9.7*,i,i,0,28*
Cc1c(CN2CCN(CC(C)C)C(CCO)C2)[nH]c2ccc(Cl)cc12 (configuration not stated),i,i,i,i,i,/,/
COc1ccc(S(=O)(=O)Cc2ccc(C(=O)NCCc3cc(OC)ccc3OC)o2)cc1,7.5*,i,i,i,i,/,/
CC(Sc1ccc2c(c1)OCCO2)C(=O)Nc1ccc(N2CCOCC2)cc1 (configuration not stated),i,i,i,i,i,/,/
CC(C)(C)C(=O)N1CCN(c2ncnc3scc(-c4ccccc4)c23)CC1,i,i,i,i,i,/,/
CN(C)CC(=O)N1c2ccccc2Sc2ccc(Cl)cc21,i,i,-8*,i,i,91*,69*
O=C(NCC1OCCc2ccccc21)c1ccc(NC(=O)c2cccc(Br)c2)cc1 (configuration not stated),i,i,i,i,i,/,/
O=c1c2ccc([N+](=O)[O-])cc2ncn1CCOc1cccc(Br)c1,i,i,i,i,i,/,/
COc1cccc(CNC(=O)Cc2ccc(OC)c(S(=O)(=O)N3CCOCC3)c2)c1,i,i,i,i,i,/,/
Nc1nc(-c2ccccc2)cc(C(F)(F)F)n1,i,i,i,i,i,/,/
CN(C)CCC(=O)N1c2ccccc2Sc2ccc(Cl)cc21,i,i,-14*,i,i,94*,98*
Cc1[nH]c2ccccc2c1Cc1n[nH]c(=S)n1C,i,i,-8.2*,i,i,0,0
COC(=O)C1=C(C)N(c2ccc(OC)cc2)C(C)=C(C(=O)OC)C1c1ccc(OC)cc1,i,i,-9*,i,i,0,0
Cc1ccc(NC(=O)CN(C)C(=O)c2cc(-c3ccco3)nc3ccccc23)cc1,i,i,-8.3*,i,i,61*,0
CCOC(=O)c1[nH]c2ccc(Br)cc2c1NC(=O)CCN1CCCC(C)(C)C1,i,i,-14*,i,i,94*,74*
COC(=O)c1ccc(CC(=O)c2nc3ccccc3s2)cc1,i,i,i,i,i,/,/
SMILES,MrgX1 allo act,RGS4 inh,RGS4 act,MrgX1 antagonist,MrgX1 agonist,RGS4 activ val,RGS4 act ctr
Cc1ccc2c(c1)NC(=O)C(CC(=O)Nc1ccc(CN3CCC(C)CC3)cc1)O2 (configuration not stated),i,i,-7.7*,i,i,92*,95*
Cc1cccc(NC(=O)CNC(=O)c2cccc(-n3cccc3)c2)c1C,i,i,i,i,i,/,/
Cc1cc(OCC(=O)NNC(=O)CCc2ccccc2)ccc1Br,i,i,i,i,i,/,/
CN(C)C(=O)c1cc(C(=O)Cc2ccccc2)c[nH]1,i,i,i,i,i,/,/
CCCC[C@@H]1CNCCN1CCc1cc(C(F)(F)F)cc(C(F)(F)F)c1,i,i,-7.9*,i,i,93*,86*
C/C(=N\NC(=O)CN1CCN(S(=O)(=O)c2ccc(C)cc2)CC1)c1ccncc1,i,i,i,i,i,/,/
CC1CCN(C(=O)c2ccc3c(Cl)c4c(nc3c2)CCCC4)CC1,i,i,i,i,i,/,/
CCC(C)Sc1nc2ccccc2n1CC(=O)O (configuration not stated),i,i,i,i,i,/,/
COc1ccc(OC)c(/C=N/NC(=O)CCN2CCN(C(c3ccccc3)c3ccccc3)CC2)c1,i,i,-11*,i,i,92*,94*
Cc1c(C(=O)N2CCN(c3ccccc3)CC2)sc2ncnc(N3CCN(c4ccccn4)CC3)c12,i,i,-9.7*,i,i,80*,48*
OCCC1CN(Cc2ccc(-c3ccco3)cc2)CCN1Cc1ccsc1 (configuration not stated),i,i,-7.7*,i,i,74*,84*
CC1CCC(C(C)C)C(OC(=O)C[n+]2cc(-c3ccc(Cl)cc3)n3c2CCCCC3)C1 (configuration not stated),i,i,-11*,i,i,94*,94*
CCc1cc(=O)n2c([nH]c3ccccc32)c1C#N,i,i,i,i,i,/,/
Cc1ccc2cc(NC(=O)c3ccc(C(C)(C)C)cc3)ccc2n1,i,i,-8.2*,i,i,84*,81*
Cc1cc(C)n2nc3ccccc3c2n1,i,i,i,i,i,/,/
